Test results published in ChEMBL document CHEMBL4428026, “Discovery of New Monocarbonyl Ligustrazine-Curcumin Hybrids for Intervention of Drug-Sensitive and Drug-Resistant Lung Cancer” (J Med Chem, 2016).
pIC50: −log10 of the molar value. The source made the active and inactive calls. No cut-off for these calls is given here.

Columns and labels:
[1] = Acute toxicity in ICR mouse assessed as mortality at 200 to 400 mg/kg, ip measured at 4 hr post treatment; assay type: organism-based; conditions: in vivo
In short: (§1)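 Male and female ICR mice (7 weeks), randomized, 10 per group, given one intraperitoneal dose at 200, 250, 300, 350, 400 or 450 mg/kg. Animals were watched for abnormal behaviour and deaths up to two weeks. Deaths were tallied at 1 h, 4 h, day 3 and days 4-14, with survival on day 14. LD50 was calculated with 95% confidence limits.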

A549 [2] = assay: Induction of apoptosis in human A549 cells assessed as increase in Bax expression at 2.1 to 4.2 uM after 24 hrs by Western blot method; assay type: functional, cell-based
In short: (§2)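 Cells were plated at 1 × 10^6/well overnight, then treated 24 h with vehicle DMSO (0.1%, v/v) or compound (A549, 2.1 or 4.2 µM; A549/DDP, 0.6 or 1.2 µM). Lysis was at 4 °C. Lysates were run on SDS-PAGE (7.5% gel, 20 µg/lane) and immunoblotted with ECL detection; phospho-Akt Ser473 and phospho-ERK Thr202/Tyr204 were probed. Bands were normalized to GAPDH (TrxR, Trx) or β-actin. Three independent experiments were run.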

A549 [3] = assay: Induction of apoptosis in human A549 cells at 2.1 to 4.2 uM after 24 hrs by annexin V-FITC/propidium iodide staining-based flow cytometry; assay type: functional, cell-based
In short: (§3)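 Cells were seeded at 1 × 10^5/well and treated 24 h with DMSO (1%) or compound. They were then washed in PBS, stained with FITC-Annexin V and propidium iodide, and apoptotic fractions were quantified by flow cytometry.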

A549/CDDP [4] = assay: Induction of apoptosis in human A549/CDDP cells at 0.6 to 1.2 uM after 24 hrs by annexin V-FITC/propidium iodide staining-based flow cytometry; assay type: functional, cell-based; in short: as §3
[5] = Antiproliferative activity against human LTEP-G2 cells after 72 hrs by MTT assay; assay type: functional, cell-based
In short: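 Cells (A549, A549/DDP, SPC-A-1, LTEP-G-2, non-tumor bronchial epithelial HBE) were exposed in triplicate to vehicle or compound for 72 h. MTT (5 mg/mL in PBS) was then added for 4 h, formazan was dissolved in DMSO, and absorbance was read at 570 nm. IC50 values were derived from viability.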

A549 [6] = assay: Decrease in Trx expression in human A549 cells at 2.1 to 4.2 uM after 24 hrs by Western blot method; assay type: functional, cell-based; in short: as §2
A549/CDDP [7] = assay: Effect on ERK expression in human A549/CDDP cells at 0.6 to 1.2 uM after 24 hrs by Western blot method; assay type: functional, cell-based; in short: as §2
[8] = Acute toxicity in ICR mouse assessed as survival at 400 mg/kg, ip measured on day 14; assay type: organism-based; conditions: in vivo; in short: as §1
A549 [9] = assay: Inhibition of ERK phosphorylation in human A549 cells at 2.1 to 4.2 uM after 24 hrs by Western blot method; assay type: cell-based; in short: as §2
Thioredoxin reductase [10] = biological target: T1, Thioredoxin reductase (Homo sapiens, UniProt Q16881+Q9NNW7+Q86VQ6); assay: Inhibition of thioredoxin reductase in human A549 cells by DTNB dye based microplate spectrophotometry; assay type: cell-based
In short: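 A549 or A549/DDP cells were treated with varying compound concentrations for 24 h, then harvested, homogenized and centrifuged. Protein (50 µg) was reacted in triplicate with NADPH and DTNB in TE buffer at 37 °C for 1 h, and TNB was read at 412 nm. Activity was taken from a purified-TrxR standard curve, and IC50 was derived.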

[11] = Toxicity in BALB/c nude mouse xenografted with human A549/CDDP cells assessed as body weight at 20 mg/kg, ip administered daily for 15 consecutive days measured on day 15 (reference value: 21 +/- 1.28 g); assay type: organism-based; conditions: in vivo
A549/CDDP [12] = assay: Induction of apoptosis in human A549/CDDP cells assessed as increase in cleaved PARP level at 0.6 to 1.2 uM after 24 hrs by Western blot method; assay type: functional, cell-based; in short: as §2
[13] = Toxicity in BALB/c nude mouse xenografted with human A549/CDDP cells assessed as body weight at 20 mg/kg, ip administered daily for 15 consecutive days measured on day 1 (reference value: 19.3 +/- 1.55 g); assay type: organism-based; conditions: in vivo
[14] = biological target: RAC-alpha serine/threonine-protein kinase (Homo sapiens) (UniProt P31749); assay: Inhibition of Akt phosphorylation in human A549 cells at 2.1 to 4.2 uM after 24 hrs by Western blot method; assay type: cell-based; in short: as §2
RAC-alpha serine/threonine-protein kinase (Homo sapiens), sequence (P31749 whole entry): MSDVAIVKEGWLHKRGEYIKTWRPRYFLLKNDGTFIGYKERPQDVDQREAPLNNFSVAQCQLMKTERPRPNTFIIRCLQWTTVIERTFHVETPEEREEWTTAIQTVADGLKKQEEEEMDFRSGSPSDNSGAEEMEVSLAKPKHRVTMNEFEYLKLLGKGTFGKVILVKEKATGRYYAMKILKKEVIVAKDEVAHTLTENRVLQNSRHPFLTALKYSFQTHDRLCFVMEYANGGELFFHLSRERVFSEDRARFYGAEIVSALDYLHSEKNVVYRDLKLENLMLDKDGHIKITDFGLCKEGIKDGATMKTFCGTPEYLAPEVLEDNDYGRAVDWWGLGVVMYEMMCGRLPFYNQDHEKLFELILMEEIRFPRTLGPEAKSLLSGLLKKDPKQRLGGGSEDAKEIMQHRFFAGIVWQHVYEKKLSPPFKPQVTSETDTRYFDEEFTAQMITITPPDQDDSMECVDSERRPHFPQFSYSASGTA

A549/CDDP [15] = assay: Induction of apoptosis in human A549/CDDP cells assessed as increase in cleaved caspase 3 level at 0.6 to 1.2 uM after 24 hrs by Western blot method; assay type: functional, cell-based; in short: as §2
Thioredoxin reductase [16] = biological target: T1, Thioredoxin reductase; assay: Inhibition of thioredoxin reductase (unknown origin) after 2 hrs by DTNB dye based microplate spectrophotometry; assay type: protein assay
In short: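 NADPH-reduced TrxR (0.16 µM) was preincubated in triplicate with vehicle DMSO (0.1%, v/v) or varying compound concentrations for 2 h. It was then reacted with 2 mM DTNB and 200 µM NADPH for 3 min, and absorbance was read at 412 nm. IC50 was derived.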

A549 [17] = assay: Induction of apoptosis in human A549 cells assessed as increase in Bax to Bcl2 ratio at 2.1 to 4.2 uM after 24 hrs by Western blot method; assay type: functional, cell-based; in short: as §2
A549/CDDP [18] = assay: Anticancer activity against human A549/CDDP cells xenografted in BALB/c nude mouse assessed as tumor growth inhibition at 20 mg/kg, ip administered daily for 15 consecutive days measured every 3 days; assay type: functional; conditions: read-out: TGI
In short: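 Both sexes of athymic BALB/c nude mice (4-5 weeks) were inoculated subcutaneously with A549/DDP cells (1 × 10^7/mouse). Once tumors reached 180-200 mm3, mice were randomized (n = 8). They received ip dosing daily for 15 consecutive days, with vehicle PBS/DMSO/cremophor-EL (8:1:1). Tumors were measured by caliper and volume was taken as width2 × length/2. Growth inhibition was taken from tumor weight (w/w).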

[19] = Toxicity in BALB/c nude mouse xenografted with human A549/CDDP cells assessed as body weight at 40 mg/kg, ip administered daily for 15 consecutive days measured on day 15 (reference value: 21 +/- 1.28 g); assay type: organism-based; conditions: in vivo
In short: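 Athymic BALB/c nude mice of both sexes, 4-5 weeks, inoculated subcutaneously with A549/DDP cells (1 × 10^7/mouse). Once tumors reached 180-200 mm3, mice were randomized and given ip dosing daily for 15 consecutive days. Vehicle was PBS/DMSO/cremophor-EL (8:1:1), given at the same volume to controls. Body weight was recorded on day 1 and day 15. Reported as mean ± SD, n = 8.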

[20] = biological target: ATP-dependent translocase ABCB1 (Homo sapiens, UniProt P08183); assay: Inhibition of P-gp in human A549/CDDP cells assessed as accumulation of rhodamine 123 at 0.03 to 1.2 uM by flow cytometry; assay type: cell-based
ATP-dependent translocase ABCB1, sequence (P08183 whole entry): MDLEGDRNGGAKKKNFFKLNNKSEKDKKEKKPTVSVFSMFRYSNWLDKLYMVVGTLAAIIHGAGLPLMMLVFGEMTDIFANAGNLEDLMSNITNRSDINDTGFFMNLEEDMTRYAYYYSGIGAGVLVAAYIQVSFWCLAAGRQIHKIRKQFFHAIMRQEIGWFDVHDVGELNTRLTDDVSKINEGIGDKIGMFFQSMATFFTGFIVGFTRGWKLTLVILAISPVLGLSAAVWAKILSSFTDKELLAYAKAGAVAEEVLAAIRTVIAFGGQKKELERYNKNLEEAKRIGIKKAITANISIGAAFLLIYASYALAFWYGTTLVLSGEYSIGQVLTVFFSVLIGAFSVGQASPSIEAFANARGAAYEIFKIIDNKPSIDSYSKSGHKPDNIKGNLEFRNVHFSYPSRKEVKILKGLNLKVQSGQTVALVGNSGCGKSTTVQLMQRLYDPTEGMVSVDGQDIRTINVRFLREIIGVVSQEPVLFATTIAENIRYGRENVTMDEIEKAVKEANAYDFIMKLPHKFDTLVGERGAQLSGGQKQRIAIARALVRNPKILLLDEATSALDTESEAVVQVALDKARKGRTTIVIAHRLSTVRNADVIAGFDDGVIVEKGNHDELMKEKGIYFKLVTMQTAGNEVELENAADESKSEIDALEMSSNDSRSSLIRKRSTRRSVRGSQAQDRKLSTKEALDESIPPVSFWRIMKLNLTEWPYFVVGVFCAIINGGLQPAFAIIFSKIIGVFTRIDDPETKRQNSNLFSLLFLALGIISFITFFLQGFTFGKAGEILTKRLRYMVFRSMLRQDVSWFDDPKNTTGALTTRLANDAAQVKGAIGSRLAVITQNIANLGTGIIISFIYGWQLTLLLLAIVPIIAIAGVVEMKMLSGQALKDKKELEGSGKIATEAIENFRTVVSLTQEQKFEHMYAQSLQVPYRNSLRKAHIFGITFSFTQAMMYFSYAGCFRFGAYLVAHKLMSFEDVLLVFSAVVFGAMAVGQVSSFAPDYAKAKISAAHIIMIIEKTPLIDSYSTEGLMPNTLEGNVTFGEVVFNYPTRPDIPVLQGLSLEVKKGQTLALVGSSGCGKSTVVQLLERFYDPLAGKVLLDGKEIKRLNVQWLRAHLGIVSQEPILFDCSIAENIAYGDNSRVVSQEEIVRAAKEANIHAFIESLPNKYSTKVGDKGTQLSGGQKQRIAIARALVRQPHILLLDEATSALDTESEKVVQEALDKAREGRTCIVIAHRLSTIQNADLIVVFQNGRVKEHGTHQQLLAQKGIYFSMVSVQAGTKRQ
In short: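 A549/DDP cells were treated with compound (0.03-1.2 µM), with verapamil as the reference P-gp inhibitor. Intracellular rhodamine 123 accumulation was measured by flow cytometry.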

A549 [21] = assay: Induction of apoptosis in human A549 cells assessed as decrease in Bcl2 expression at 2.1 to 4.2 uM after 24 hrs by Western blot method; assay type: functional, cell-based; in short: as §2
[22] = Acute toxicity in ICR mouse assessed as mortality at 200 to 450 mg/kg, ip measured on day 4 to 14 post treatment; assay type: organism-based; conditions: in vivo; in short: as §1

## COc1cc(/C=C/C(=O)/C=C/c2nc(C)c(C)nc2C)ccc1O
[1]
  Activity: Non-Toxic
A549 [2]
  Activity: Active
A549 [3]
  Activity: Active
A549/CDDP [4]
  Activity: Active
[5]
  pIC50: 5.54
A549 [6]
  Activity: Active
A549/CDDP [7]
  Activity: inactive
[8]
  survival at 14 day: 10%
A549 [9]
  inhibition: Active
Thioredoxin reductase [10]
  IC50: 1.49 µM
[11]
  Activity: 18.6 g
A549/CDDP [12]
  Activity: Active
[13]
  Activity: 18.3 g
[14]
  inhibition: Active
A549/CDDP [15]
  Activity: Active
Thioredoxin reductase [16]
  IC50: 2.95 µM
A549 [17]
  Activity: Active
A549/CDDP [18]
  inhibition in vivo at 20 mg/kg: 36%
[19]
  Activity: 19.6 g
[20]
  inhibition (INH): Active
A549 [21]
  Activity: Active
[22]
  Activity: Non-Toxic
